Target in one assay: not listed separately
Put plainly: Inhibitory activity was measured for Glyceraldehyde-3-phosphate dehydrogenase in Trypanosoma cruzi. The method, boiled down: (§1)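 Recombinant glycosomal GAPDH of L. mexicana, T. cruzi or T. brucei; human enzyme from erythrocytes. NADH formation followed at 340 nm, 21 °C, in 0.1 M triethanolamine-HCl pH 7.6 with DTT, NaN3, MgSO4, EDTA, 10 mM K2HPO4, 0.8 mM glyceraldehyde-3-phosphate, 0.19 mM NAD+, 5% DMSO. Reaction started with enzyme. IC50 from 0–1 min initial rates at ≥5 inhibitor levels versus DMSO control.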
Glyceraldehyde-3-phosphate dehydrogenase, sequence (P04406 whole entry): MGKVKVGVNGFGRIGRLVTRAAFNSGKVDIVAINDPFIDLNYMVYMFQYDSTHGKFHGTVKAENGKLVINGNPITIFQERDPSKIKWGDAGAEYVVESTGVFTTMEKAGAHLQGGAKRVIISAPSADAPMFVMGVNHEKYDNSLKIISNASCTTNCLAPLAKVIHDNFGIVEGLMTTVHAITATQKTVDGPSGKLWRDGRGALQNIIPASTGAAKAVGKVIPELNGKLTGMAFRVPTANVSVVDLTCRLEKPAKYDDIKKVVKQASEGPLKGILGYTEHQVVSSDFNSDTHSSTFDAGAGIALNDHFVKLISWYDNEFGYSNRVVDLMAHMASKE
As for `COc1cccc(C(=O)N[C@@H]2[C@H](O)[C@@H](CO)O[C@H]2n2cnc3c(NCc4ccccc4C)ncnc32)c1`, the half-maximal inhibitory concentration (IC50) (commonly the concentration that gives 50% inhibition) stood at 30 µM.

`COc1cccc(C(=O)N[C@@H]2[C@H](O)[C@@H](CO)O[C@H]2n2cnc3c(NCc4ccccc4)ncnc32)c1` registered a half-inhibitory concentration (IC50) of 159 µM.

Target in the next assay: not listed separately
In words: Inhibitory activity was measured for Glyceraldehyde-3-phosphate dehydrogenase (GAPDH) in Leishmania. mexicana.
Compound `CC(C)CCNc1ncnc2c1ncn2[C@@H]1O[C@H](CO)[C@@H](O)[C@H]1O` gave an IC50 of 3700 µM.

For another assay, the target named is Glyceraldehyde-3-phosphate dehydrogenase (Homo sapiens, UniProt P04406). In words: Inhibitory activity was measured for Glyceraldehyde-3-phosphate dehydrogenase in human(erythrocytes). It is filed as cell-based. Put shortly:
as §1
The compound `COc1cccc(C(=O)N[C@@H]2[C@H](O)[C@@H](CO)O[C@H]2n2cnc3c(NCc4ccccc4C)ncnc32)c1` showed an IC50 above 270 µM.

`COc1cccc(C(=O)N[C@@H]2[C@H](O)[C@@H](CO)O[C@H]2n2cnc3c(NCc4ccccc4)ncnc32)c1` came in with a 50% inhibitory concentration (IC50) above 530 µM.

Target in another assay: not listed separately
In words: Inhibitory activity measured for Glyceraldehyde-3-phosphate dehydrogenase (GAPDH) in Leishmania. mexicana. The method, boiled down: as §1
For `COc1cccc(C(=O)N[C@@H]2[C@H](O)[C@@H](CO)O[C@H]2n2cnc3c(N)ncnc32)c1`, the IC50 was determined as 800 µM.

`OC[C@H]1OC(n2cnc3c(NC(c4ccccc4)c4ccccc4)ncnc32)[C@H](O)[C@@H]1O` (some centres not stated) showed an IC50 of 240 µM.

In turn, `OC[C@H]1O[C@@H](n2cnc3c(NC4CCCCCC4)ncnc32)[C@H](O)[C@@H]1O` gave an IC50 of 1800 µM.

As to `CCC(C)CNc1ncnc2c1ncn2C1O[C@H](CO)[C@@H](O)[C@H]1O` (some centres not stated), the IC50 was above 5400 µM.

Regarding `OC[C@H]1O[C@@H](n2cnc3c(NC4CCCC4)ncnc32)[C@H](O)[C@@H]1O` [N6-CYCLOPENTYLADENOSINE], the IC50 was above 5000 µM.

As to `OC[C@H]1O[C@@H](n2cnc3c(NC4CCCc5ccccc54)ncnc32)[C@H](O)[C@@H]1O` (some centres not stated), 360 µM corresponded to half-maximal inhibition (IC50).

Take `Nc1ncnc2c1ncn2[C@@H]1O[C@H](CO)[C@@H](O)[C@H]1NC(=O)c1cccc(O)c1`: the half-inhibitory concentration (IC50) turned out to be 850 µM.

`Nc1ncnc2c1ncn2[C@@H]1O[C@H](CO)[C@@H](O)[C@H]1NC(=O)c1cc(O)c(O)c(O)c1` returned an IC50 of 250 µM.

`Nc1ccc(CNc2ncnc3c2ncn3[C@@H]2O[C@H](CO)[C@@H](O)[C@H]2O)cc1`: the midpoint of inhibition, the IC50, lay at 3100 µM.

In the case of `Cc1cccc(CNc2ncnc3c2ncn3[C@@H]2O[C@H](CO)[C@@H](O)[C@H]2O)c1`, the IC50 was determined as 700 µM.

In the case of `COc1cccc(C(=O)N[C@@H]2[C@H](O)[C@@H](CO)O[C@H]2n2cnc3c(N)ncnc32)c1O`, inhibition was half-maximal at 600 µM (IC50).

For `CC(C)=CCNc1ncnc2c1ncn2[C@@H]1O[C@H](CO)[C@@H](O)[C@H]1O` [RIBOPRINE], the IC50 is above 5000 µM.

Compound `COc1cccc(C(=O)N[C@@H]2[C@H](O)[C@@H](CO)O[C@H]2n2cnc3c(NCc4ccccc4C)ncnc32)c1` had an IC50 of 4 µM.

In turn, `OCc1ccccc1Sc1ccccc1CNc1ncnc2c1ncn2C1O[C@H](CO)[C@@H](O)[C@H]1O` (some centres not stated) displayed an IC50 of 340 µM.

Turning to `COc1cc(C(=O)N[C@@H]2[C@H](O)[C@@H](CO)O[C@H]2n2cnc3c(N)ncnc32)ccc1O`, the IC50 worked out at 500 µM.

`CC(CO)CCNc1ncnc2c1ncn2C1O[C@H](CO)[C@@H](O)[C@H]1O` (some centres not stated) registered an IC50 of 3400 µM.

For `COc1cccc(C(=O)N[C@@H]2[C@H](O)[C@@H](CO)O[C@H]2n2cnc3c(NCc4ccccc4)ncnc32)c1`, half-maximal inhibition (IC50) was put at 16 µM.

Regarding `COc1cccc(C(=O)N[C@@H]2[C@H](O)[C@@H](CO)O[C@H]2n2cnc3c(NC(=O)C(C)C)ncnc32)c1`, 1200 µM corresponded to half-maximal inhibition (IC50).

As to `Nc1ncnc2c1ncn2[C@@H]1O[C@H](CO)[C@@H](O)[C@H]1O` [ADENOSINE], half-maximal inhibition (IC50) required 50000 µM.

As for `COc1cccc(C(=O)N[C@@H]2[C@H](O)[C@@H](CO)O[C@H]2n2cnc3c(NCc4ccccc4OC)ncnc32)c1`, the concentration for half-maximal inhibition (IC50) was found to be 25 µM.

`Nc1ncnc2c1ncn2[C@@H]1O[C@H](CO)[C@@H](O)[C@H]1NC(=O)c1cc(O)cc(O)c1` had a half-maximal inhibitory concentration (IC50) of 650 µM.

Compound `COc1cccc(C(=O)N[C@@H]2[C@H](O)[C@@H](CO)O[C@H]2n2cnc3c(NCc4cccc(C)c4C)ncnc32)c1` yielded an IC50 of 5.5 µM.

With `OC[C@H]1O[C@@H](n2cnc3c(NCc4cccc5ccccc45)ncnc32)[C@H](O)[C@@H]1O`, the IC50 amounted to 150 µM.

As to `OC[C@H]1O[C@@H](n2cnc3c(NCc4ccccc4)ncnc32)[C@H](O)[C@@H]1O` [N6-BENZYLADENOSINE], the IC50 is 4200 µM.

The compound `COc1cccc(C(=O)N[C@@H]2[C@H](O)[C@@H](CO)O[C@H]2n2cnc3c(NCc4cc(C)ccc4C)ncnc32)c1` gave an IC50 of 25 µM.

Take `Cc1ccccc1CNc1ncnc2c1ncn2[C@@H]1O[C@H](CO)[C@@H](O)[C@H]1O` [METRIFUDIL]: the IC50 came out at 700 µM.

Target in the next assay: not listed separately
In words: Inhibitory activity was measured for Glyceraldehyde-3-phosphate dehydrogenase in Trypanosoma brucei. Put shortly: as §1
As for `COc1cccc(C(=O)N[C@@H]2[C@H](O)[C@@H](CO)O[C@H]2n2cnc3c(NCc4ccccc4C)ncnc32)c1`, the 50% inhibitory concentration (IC50) came out at 30 µM.

In the case of `COc1cccc(C(=O)N[C@@H]2[C@H](O)[C@@H](CO)O[C@H]2n2cnc3c(NCc4ccccc4)ncnc32)c1`, the concentration for half-maximal inhibition (IC50) stood at 220 µM.

A further assay has as its system GAPDH (Leishmania mexicana). In words: Inhibitory activity was measured for Glyceraldehyde-3-phosphate dehydrogenase (up to 10 mM.
On to `CCCCCNc1ncnc2c1ncn2[C@@H]1O[C@H](CO)[C@@H](O)[C@H]1O`, for which the concentration for half-maximal inhibition (IC50) entry is given as “Not Active”.

For `CCCC(C)Nc1ncnc2c1ncn2C1O[C@H](CO)[C@@H](O)[C@H]1O` (some centres not stated), the IC50 result is reported as “Not Active”.

Regarding `CC(C)(C)Nc1ncnc2c1ncn2C1O[C@H](CO)[C@@H](O)[C@H]1O` (some centres not stated), the IC50 result is reported as “Not Active”.

The subject of another assay is GAPDH (Leishmania mexicana). The assay is described as above. The source holds these as a separate data set.
Turning to `CC(C)Nc1ncnc2c1ncn2[C@@H]1O[C@H](CO)[C@@H](O)[C@H]1O`, the half-maximal inhibitory concentration (IC50) entry is “Not Active”.

The record behind these values is ChEMBL document CHEMBL1131193, “Selective tight binding inhibitors of trypanosomal glyceraldehyde-3-phosphate dehydrogenase via structure-based drug design” (J Med Chem, 1998).
